# Screens: PubChem BioAssay, several laboratories
# APP transl inh: APP translation inhibition | SH-SY5Y APP 5'UTR-luciferase reporter, luminescence | inhibition, % at 2 µM | 190,000 tested, 0.82% active | AID 1285;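 active = inhibition above a set limit, derived from the sample mean plus 3 SD, cut at about 45% in these data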
# MT stabilize HCS: stabilizes microtubules in HeLa cells; % tubulin-high responders, % at 10 µM; HeLa tubulin immunostaining HCS, 24 h; share of cells brighter than vehicle mean+2SD; 200,000 tested, 0.83% active; AID 2205;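 active = plate Z-score above 3 for both tubulin-high and condensed-nucleus cell shares, with cell loss under 80%, at 10 µM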;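 note: anti alpha tubulin signal scored within the nucleus-defined area of each cell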
# BaF3 tox: counter-screen for JAK2V617F inhibitors: parental Ba/F3 viability inhibitors. 220,000 tested, 1.1% active. inhibition, % at 5.6 µM. AID 1486. CellTiter-Glo ATP luminescence;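 active = inhibition above a per-campaign cutoff, the mean inhibition of all tested compounds plus 3 SD, cut at about 27% in these data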;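 note: 0% = DMSO wells and 100% = JAK Inhibitor I control wells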
# Ba/F3 V617F tox: lowers viability of Ba/F3 cells expressing EpoR and JAK2V617F; ATP luminescence; 220,000 tested, 1.1% active; inhibition, % at 5.6 µM;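 active = inhibition above the campaign mean plus 3 SD over all tested compounds, cut at about 24% in these data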;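 note: cytokine-independent growth of Ba/F3 cells driven by EpoR plus mutant JAK2; 0% = DMSO-treated cells and 100% = JAK inhibitor I control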
# IEC-6 cytotox: IEC-6 cytotoxicity, counter-screen for KLF5 inhibitors | luminescence viability | inhibition, % at 5 µM | 290,000 tested, 0.78% active;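 note: 0% = plate median of test compound wells and 100% = cytotoxic reference compound wells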
# b-catenin transl: alters nuclear translocation of beta-catenin in HeLa cells | immunofluorescence imaging | nuclear translocation activity, % at 5 µM | 190,000 tested, 0.3% active;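 active = nuclear translocation activity above 50% at 5 µM, with a well cell count of 50 or more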;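 note: per-cell ratio of nuclear to cytoplasmic median beta-catenin stain intensity; plate controls were DMSO negative control for no effect and GSK-3 inhibitor IX positive control for full effect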
#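 test system = HeLa cells, endogenous beta-catenin | dosing = single 5 µM dose plus 0.02–20 µM confirmation series | times = compound treatment 24 h, 37°C, 5% CO2 | technique = beta-catenin immunofluorescence imaging with DAPI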
# IEC-6 cytotox cf: confirmation of cytotoxic compounds in rat IEC-6 intestinal epithelial cells. shares compounds with IEC-6 cytotox. IEC-6 rat intestinal epithelial viability, luminescence. inhibition, % at 5 µM. 1,900 tested, 63% active;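 note: 0% = vehicle and 100% = reference cytotoxic drug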
# Active calls of the source: *; ? = inconclusive; · = not tested or not shown. Most compounds without a hit are left out; they make up all but 2.2% or so of the library. Cut-off read from the data, not from the text of the source, unless noted: active = inhibition above about 22%; inactive = the rest.
SMILES,APP transl inh,MT stabilize HCS,BaF3 tox,Ba/F3 V617F tox,IEC-6 cytotox,b-catenin transl,IEC-6 cytotox cf
OC[C@H](O)[C@H](O)[C@@H](O)[C@@H](O)[C@@H]1SC(c2ccccc2)=NN1c1ccccc1,·,·,-4,-3,-6,0,·
Cc1csc(SCC(=O)NCc2ccccc2)n1,-2,2,0,-2,-5,-1,·
Cc1ccc2c(c1)sc(-c1ccc(N(C)C)cc1)[n+]2C,·,·,·,·,44*,·,30*
Cc1nnc(N/N=C/c2cc([N+](=O)[O-])c(N3CCC(C)CC3)cc2N2CCC(C)CC2)n1N,6,1,5,2,103*,4,12
COc1cc(C(=O)Nc2ccc(NC(=O)C3CC3)nc2)cc(OC)c1OC,-2,5,8,0,95*,0,10
Cc1ccccc1C=Nc1ccccc1C(N)=O,-6,22*,18,2,23*,28,8
CC(=O)Nc1ccc(NC2=C/C(=N/S(=O)(=O)c3cccs3)c3ccccc3C2=O)cc1,35,3,3,3,43*,?,4
COc1ccc(C2=NOC(COc3ccc4c(C)cc(=O)oc4c3)C2)c(OC)c1 (centres undefined),73*,·,70*,78*,60*,2,56*
Cc1ccc(NC(=O)c2nc(S(=O)(=O)Cc3ccccc3)ncc2Cl)cc1,·,·,·,·,97*,·,19
Nn1cnnc1N/N=C/c1ccc(Cl)c([N+](=O)[O-])c1,-2,3,3,2,52*,-3,2
O=C(Nc1ccccc1N1CCCC1)c1ccc([N+](=O)[O-])o1,·,·,·,·,66*,·,17
COc1cc(C2Nc3cccc4cccc(c34)N2)ccc1O,·,·,·,·,-6,·,·
CCNC(=S)NNC(=O)c1cc(-c2cccc(OC)c2)nc2ccccc12,18,2,6,-1,-1,-1,·
C/C(=N\NC(=O)c1ccc(Cl)c(Cl)c1)c1ccccn1,·,·,·,·,42*,·,97*
O=S(=O)(Nc1cccc2ncccc12)c1cccs1,43,4,3,-1,100*,-1,102*
Cc1ccc(Cl)cc1NC(=S)N/N=C/c1cccc2ccccc12,·,·,76*,78*,79*,1,67*
CC1CC(C)CN(C(=O)Cn2cc(C=O)c3ccccc32)C1 (centres undefined),11,3,1,5,-3,0,·
C/C(=N\NC(=O)c1c(C)nc2ccccn12)c1ccc(O)cc1O,·,·,·,·,28*,·,36*
CCN1/C(=C/c2ccc3cc(C)ccc3[n+]2CC)Sc2cc(C)c(C)cc21,46*,15,89*,100*,39*,4,29*
CC(OC(=O)CC(NC(=O)c1ccccc1Cl)c1ccccc1)C(=O)Nc1cccc(Cl)c1Cl (centres undefined),-10,2,5,2,0,0,·
CCOC(=O)N1CCN(C(=O)CSc2ccc(-c3cccnc3)nn2)CC1,18,2,9,-3,1,0,·
C1=Nc2c(NCc3ccccc3)ncnc2Oc2ccccc21,-13,3,12,4,26*,-2,24*
O=C(Cc1ccc(N2CCNC2=O)cc1)N1CCCC(Nc2cccc(F)c2)C1 (centres undefined),·,·,·,·,71*,·,56*
CCN1CCC(Nc2ccnc3cc(Cl)ccc23)CC1,·,·,0,1,2,1,·
CCOc1ccc(CN(C)CC(=O)Nc2ccc([N+](=O)[O-])cc2Cl)cc1,12,5,6,-2,-6,0,·
SMILES,APP transl inh,MT stabilize HCS,BaF3 tox,Ba/F3 V617F tox,IEC-6 cytotox,b-catenin transl,IEC-6 cytotox cf
COc1cc(CN2CCc3ccccc3C2)ccc1O,·,·,103*,97*,30*,1,16
O=C(Nc1nc(-c2ccccn2)cs1)c1ccc(S(=O)(=O)N2CCCCC2)cc1,·,·,56*,55*,50*,1,54*
CCOC(=O)c1c(C)[nH]c(C(=O)N/N=C/c2ccc(OC)c(OC)c2)c1C,·,·,·,·,62*,·,49*
COc1ccc(Cc2nc(-c3ccc(NC(=O)c4cccnc4)cc3)no2)cc1,58*,4,0,10,31*,0,90*
O=C(Nc1ccc(-n2cccn2)cc1)C1CCCCN1Cc1cccc2c1OCO2 (centres undefined),·,·,·,·,54*,·,37*
Cc1cccc(OCc2nnc(SCc3nc4ccccc4c(=O)[nH]3)o2)c1,-14,3,3,1,4,1,·
Cc1cccc(Cl)c1OCCCN1CCOCC1,·,·,·,·,-4,·,·
COc1cc2nc(=S)n3[nH]c(CCn4nc(C)cc4C)nc3c2cc1OC,16,4,7,4,53*,-1,8
Cc1c(OC(C)C(=O)NCc2ccncc2)ccc2c3c(c(=O)oc12)CCCC3 (centres undefined),·,·,·,·,10,·,·
CCOC(=O)Cn1c2c(c(=N)c3c1CCC3)CCCC2,3,3,9,1,-4,-4,·
COc1ccc(/C=C/c2c(-c3ccc(OC)cc3)oc3cccnc23)cc1,·,·,·,·,-1,·,·
CCOC(=O)C(C)Oc1cccc2c(=O)n(CC(=O)NCc3ccccc3)ccc12 (centres undefined),·,·,76*,73*,82*,51*,58*
COc1ccc(S(=O)(=O)N2CCOc3ccccc32)cc1,·,·,·,·,60*,·,37*
COc1cc(CNc2ncn[nH]2)ccc1OCc1cccc(C)c1,-19,2,2,1,4,0,·
O=C(CN1CCN(Cc2ccccc2)CC1)N=Nc1c(O)[nH]c2ccccc12,9,2,6,-1,23*,-1,6
COc1ccc(C(=O)c2ccc(Cl)c([N+](=O)[O-])c2)cc1,95*,5,91*,91*,66*,·,73*
CC(=O)Nc1nonc1NC(C)=O,4,4,0,-5,1,1,·
CC1CCCCC1NC(=O)COc1ccc(-n2cnnn2)cc1 (centres undefined),1,3,1,2,3,·,·
CCOC(=O)c1c(N=CN(C)C)c2cc([N+](=O)[O-])cnc2n1C,·,·,-2,2,3,2,·
O=C(O)CSc1cc(NS(=O)(=O)c2ccc(Br)cc2)c2ccccc2c1O,·,·,·,·,54*,·,-3
CNC(=O)COc1ccc(S(=O)(=O)Nc2ccc(C)cc2)cc1,·,·,-2,0,-1,0,·
CCO[C@H]1OC(C(=O)N2CCOCC2)=C[C@@H](C)[C@@H]1CCCO,-11,4,1,-1,0,1,·
COc1cc(CN2CCc3ccccc3C2)cc([N+](=O)[O-])c1O,·,·,·,·,-1,·,·
O=C(Nc1cccs1)Nc1c(F)cc(F)cc1Br,-14,1,9,-2,6,·,·
CC/C(=C/c1sc2ccccc2[n+]1CC)SC,-11,3,3,3,3,-3,·
CCNC(=S)N1N=C2c3ccccc3CCC2C1c1ccc(F)cc1 (centres undefined),·,·,-1,4,0,-1,·
CC(=O)NC(c1ccc2ccccc2c1)c1ccc2cccnc2c1O (centres undefined),·,·,·,·,99*,·,82*
COc1ccccc1-c1nnc2sc(-c3ccc(N(C)C)cc3)nn12,97*,8,80*,81*,91*,74*,72*
